What was measured:
[1] = test system: LC-2/ad cells (CCDC6-RET); experiment: Cell viability assay; format: cell-based; conditions: Homo sapiens, 72 h, read-out: IC50 (cell viability)
TT cells (RET C634W) = experiment: Cell viability assay; format: cell-based; conditions: Homo sapiens, 96 h, read-out: IC50 (cell viability)
[2] = test system: phospho-RET, phospho-PLCγ, phospho-ERK, phospho-MEK in LC-2/ad cells; experiment: Western blot of RET pathway phosphorylation; format: cell-based, human; conditions: 50 nmol/L to 5 μmol/L, 2 hours
LC-2/ad cells = experiment: Apoptosis assay; format: cell-based, human; conditions: 24-hour incubation
How it was run: (§1)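 Cells kept in F-12K or RPMI with 10% (vol/vol) FBS at 37°C in humidified 5% CO2. They were split into 10-cm dishes and, 24 hours later, exposed to a range of test compound concentrations for 24 hours. Lysates were prepared in RIPA buffer. Cleaved caspase-3 and cleaved PARP were detected by standard Western blotting.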

TT cells = experiment: Apoptosis assay; format: cell-based, human; conditions: 24-hour incubation
How it was run: as §1

[3] = test system: RET-rearranged lung cancers; conditions: cited from earlier work
HUVEC cells = conditions: at 1 μmol/L; cited from earlier work

SMILES | IC50 [1] | IC50 (TT cells (RET C634W)) | ERK and MEK phosphorylation [2] | apoptosis (cleaved caspase-3 and cleaved PARP) (LC-2/ad cells) | apoptosis (cleaved caspase-3 and cleaved PARP) (TT cells) | patients requiring a dose reduction due to drug-related toxicities ([3]; phase II study) | overall response rate ([3]; phase II trial) | growth inhibitory activity toward HUVEC cells (HUVEC cells)
COc1cc2nccc(Oc3ccc(NC(=O)C4(C(=O)Nc5ccc(F)cc5)CC4)cc3)c2cc1OC [cabozantinib] | 0.098 µM | 0.077 µM | able to decrease phospho-ERK and phospho-MEK at as low as 50 nmol/L | induced apoptosis | no cleavage of caspase-3 and PARP | approximately two thirds | 28% | 
CCc1cc2c(cc1N1CCC(N3CCOCC3)CC1)C(C)(C)c1[nH]c3cc(C#N)ccc3c1C2=O [alectinib] | 0.204 µM | 0.09 µM | neither RXDX-105 nor alectinib treatment showed detectable change | induced apoptosis | no cleavage of caspase-3 and PARP was seen in the TT cells, except for the higher doses of alectinib |  |  | 
COc1cc2ncnc(Oc3cccc(NC(=O)Nc4cc(C(C)(C)C(F)(F)F)on4)c3)c2cc1OC.Cl [RXDX-105, 1-(3-(6,7-dimethoxyquinazolin-4-yloxy)phenyl)-3-(5-(1,1,1-trifluoro-2-methylpropan-2-yl)isoxazol-3-yl)urea hydrochloride] |  |  |  | induced apoptosis | no cleavage of caspase-3 and PARP |  |  | no growth inhibitory activity
